Converted amounts (≈) assume the structure as drawn. The source made the active and inactive calls. The rule behind the calls is not given here.
Columns and labels:
[1] = Metabolic stability in human liver microsomes assessed as half life; format: ADME, Microsome
Procedure, shortened: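 Compound incubated at 1 μM with human liver microsomes plus selected cofactors (NADPH, UDPGA); clearance followed at 4 time points as % test compound remaining, giving half-life.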

[2] = Permeability at 5 to 10 uM at pH 4, 6.8 and 8 by PAMPA; conditions: pH 4, 6.8, 8, 10 µM
[3] = target: T1, Hexokinase-4 (Homo sapiens) (UniProt P35557); experiment: Activation of His-tagged human recombinant liver glucokinase expressed in Escherichia coli BL21 (DE3) assessed as drug level required for half-maximal activation; format: single protein
T1 sequence (whole entry): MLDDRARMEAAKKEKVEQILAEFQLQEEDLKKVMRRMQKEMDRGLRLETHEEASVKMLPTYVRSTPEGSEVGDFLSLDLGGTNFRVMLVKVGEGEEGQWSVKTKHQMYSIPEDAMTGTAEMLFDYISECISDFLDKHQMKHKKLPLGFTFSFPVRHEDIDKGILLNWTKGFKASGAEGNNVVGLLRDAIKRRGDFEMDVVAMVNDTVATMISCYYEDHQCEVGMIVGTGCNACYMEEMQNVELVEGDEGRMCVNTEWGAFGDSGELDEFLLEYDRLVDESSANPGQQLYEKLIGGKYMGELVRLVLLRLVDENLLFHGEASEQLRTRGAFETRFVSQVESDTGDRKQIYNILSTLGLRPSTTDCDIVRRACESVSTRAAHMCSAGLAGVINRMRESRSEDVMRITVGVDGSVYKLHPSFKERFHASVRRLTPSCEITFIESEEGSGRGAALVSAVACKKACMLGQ
Procedure, shortened: (§1)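 Recombinant human liver GK (aa 17-466), His-tagged, expressed in E. coli BL21 Star (DE3), nickel affinity purified, tag cleaved (GPGSM left), then anion exchange and gel filtration to >95%.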

[4] = tested on: Mus musculus; experiment: Reduction in glucose excursion in C57BL/6 mouse at 50 mg/kg, po in microemulsion administered 30 mins before glucose challenge measured at 4 hrs postdose by oral glucose tolerance test; format: functional, organism-based; parameters: dose 50 mg/kg; conditions: C57BL6
Procedure, shortened: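 C57BL6 mice grouped by matched 0-h plasma glucose; compound given by oral gavage (5 mL/kg) at 50 mg/kg (or 72 mg/kg) in microemulsion (Cremophor RH40, corn oil-monodiglyceride, propylene glycol, ethanol; diluted 2:3 with water) or in water; oral glucose 1 g/kg 30 min later. Blood sampled at 0.5, 1, 2 and 4 h post-dosing for glucose (meter) and insulin; % reduction from control.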

[5] = target: T2, Hexokinase-4 (Rattus norvegicus) (UniProt P17712); experiment: Activation of glucokinase-mediated of glucose phosphorylation in Sprague-Dawley rat hepatocytes assessed as release of [3H]H2O from [2-3H]glucose at 30 uM after 3 hrs; format: cell-based; conditions: Hepatocyte
T2 sequence (whole entry): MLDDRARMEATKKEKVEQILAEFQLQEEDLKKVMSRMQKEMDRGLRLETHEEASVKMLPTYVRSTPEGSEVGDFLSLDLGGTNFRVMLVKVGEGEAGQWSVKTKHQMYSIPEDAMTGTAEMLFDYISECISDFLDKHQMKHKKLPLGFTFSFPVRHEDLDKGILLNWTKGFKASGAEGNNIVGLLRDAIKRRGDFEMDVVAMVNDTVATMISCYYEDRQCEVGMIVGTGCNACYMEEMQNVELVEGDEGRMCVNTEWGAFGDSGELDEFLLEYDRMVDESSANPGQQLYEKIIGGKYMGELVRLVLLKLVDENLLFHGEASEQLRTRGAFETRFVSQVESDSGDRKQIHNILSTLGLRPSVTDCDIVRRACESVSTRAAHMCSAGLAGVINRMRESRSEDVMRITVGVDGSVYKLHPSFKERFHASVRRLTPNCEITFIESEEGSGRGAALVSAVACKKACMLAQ
Procedure, shortened: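 Hepatocytes from overnight-fasted male Sprague-Dawley rats by collagenase perfusion, cultured 16-20 h at 37 °C, 5% CO2 in serum-free DMEM with 5 mM glucose plus dexamethasone. Preincubated 3 h at 37 °C in serum-free DMEM, 5 mM glucose, with DMSO or 30 μM compound, then 30 min with [2-3H]glucose. Medium collected into 0.1 M HCl; detritiated glucose (nmol/h per 10^6 cells) as % increase over vehicle; quadruplicate, mean ± SEM, Student's t test.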

[6] = Aqueous solubility by HPLC analysis; format: physicochemical; conditions: buffer
[7] = tested on: Mus musculus; experiment: Reduction in glucose excursion in C57BL/6 mouse at 72 mg/kg, po in microemulsion administered 30 mins before glucose challenge measured up to 6 hrs postdose by oral glucose tolerance test; format: functional, organism-based; parameters: dose 72 mg/kg; conditions: C57BL6
[8] = tested on: Mus musculus; experiment: Increase in basal insulin release from beta cells in po dosed C57BL/6 mouse; format: functional, organism-based; conditions: C57BL6
[9] = tested on: Mus musculus; experiment: Increase in insulin release from beta cells in po dosed C57BL/6 mouse after glucose challenge; format: functional, organism-based; conditions: C57BL6
[10] = target: T1, Hexokinase-4 (Homo sapiens); experiment: Activation of His-tagged human recombinant liver glucokinase expressed in Escherichia coli BL21 (DE3) assessed as drug level required for half-maximal activation for sigmoid activation curve; procedure, shortened: as §1
[11] = Intrinsic solubility in neutral pH by HPLC analysis; format: physicochemical
[12] = Aqueous solubility in water by HPLC analysis; format: physicochemical

CCC(=O)NS(=O)(=O)c1ccc(C(CC2CCCC2)C(=O)Nc2nc3ccc(OC)nc3s2)cc1 (configuration not stated)
half-life [1]: 4.8 min
logPm [2]: -4.1

COc1ccc2nc(NC(=O)C(CC3CCCC3)c3ccc(S(=O)(=O)NCCN(C)C)cc3)sc2n1 (configuration not stated)
Activity [3]: 117 nM
half-life [1]: 9 min
logPm [2]: -4.8

COc1ccc2nc(NC(=O)C(CC3CCCC3)c3ccc(S(=O)(=O)N(C(C)C)C(C)C)cc3)sc2n1 (configuration not stated)
Activity [3]: 73 nM

CCCC(=O)NS(=O)(=O)c1ccc(C(CC2CCCC2)C(=O)Nc2nc3ccc(OC)nc3s2)cc1 (configuration not stated) [listing 1 of 2 here]
half-life [1]: 2.2 min
logPm [2]: -4.4

CCCC(=O)NS(=O)(=O)c1ccc(C(CC2CCCC2)C(=O)Nc2nc3ccc(OC)nc3s2)cc1 (configuration not stated) [listing 2 of 2 here]
Activity [4]: inactive

COc1ccc2nc(NC(=O)C(CC3CCCC3)c3ccc(S(=O)(=O)NCc4cccs4)cc3)sc2n1 (configuration not stated)
Activity [3]: 1450 nM
half-life [1]: 25.3 min
logPm [2]: -5.1

CCCN(CCC)S(=O)(=O)c1ccc(C(CC2CCCC2)C(=O)Nc2nc3ccc(OC)nc3s2)cc1 (configuration not stated)
Activity [3]: 35 nM

COc1ccc2nc(NC(=O)C(CC3CCCC3)c3ccc(S(=O)(=O)N4CCCCC4)cc3)sc2n1 (configuration not stated)
Activity [3]: 66 nM
Activity [5]: 230%
half-life [1]: 6.2 min
logPm [2]: -5.2

COc1ccc2nc(NC(=O)C(CC3CCCC3)c3ccc(S(=O)(=O)N4CCN(C)CC4)cc3)sc2n1 (configuration not stated)
Activity [3]: 39 nM
Activity [5]: 498%
half-life [1]: 9.1 min
solubility [6]: 50 µg/mL (≈ 92 µM)
Activity [7]: Active
Activity [8]: inactive
Activity [9]: inactive
Activity [10]: 11 mM
logPm [2]: -3.9

COc1ccc2nc(NC(=O)C(CC3CCCC3)c3ccc(S(=O)(=O)N(C)Cc4ccco4)cc3)sc2n1 (configuration not stated)
Activity [3]: 109 nM
Activity [5]: 67%
half-life [1]: 5.1 min
logPm [2]: -5.1

COc1ccc2nc(NC(=O)C(CC3CCCC3)c3ccc(S(=O)(=O)NCc4ccccn4)cc3)sc2n1 (configuration not stated)
Activity [3]: 180 nM
solubility [6]: 10 µg/mL (≈ 18.1 µM)

COc1ccc2nc(NC(=O)C(CC3CCCC3)c3ccc(S(=O)(=O)NCCC(=O)O)cc3)sc2n1 (configuration not stated)
Activity [3]: 2810 nM
half-life [1]: 22.6 min
solubility [11]: > 570 µg/mL
Activity [4]: inactive
logPm [2]: -4.3

COc1ccc2nc(NC(=O)C(CC3CCCC3)c3ccc(S(=O)(=O)Nc4ccccc4)cc3)sc2n1 (configuration not stated)
Activity [3]: 583 nM
logPm [2]: -3.8

COc1ccc2nc(NC(=O)C(CC3CCCC3)c3ccc(S(=O)(=O)N4CCOCC4)cc3)sc2n1 (configuration not stated)
Activity [3]: 153 nM
Activity [5]: 281%

COc1ccc2nc(NC(=O)C(CC3CCCC3)c3ccc(S(=O)(=O)N(C)CCO)cc3)sc2n1 (configuration not stated)
Activity [3]: 147 nM
half-life [1]: 10 min
logPm [2]: -4.4

COc1ccc2nc(NC(=O)C(CC3CCCC3)c3ccc(S(=O)(=O)NCc4cccnc4)cc3)sc2n1 (configuration not stated)
Activity [3]: 377 nM
Activity [5]: 281%
half-life [1]: < 1.5 min
Activity [4]: inactive
logPm [2]: -4.6

COc1ccc2nc(NC(=O)C(CC3CCCC3)c3ccc(S(=O)(=O)N(C)Cc4nccn4C)cc3)sc2n1 (configuration not stated)
Activity [3]: 66 nM
half-life [1]: < 1.5 min
logPm [2]: -4.1

COc1ccc2nc(NC(=O)C(CC3CCCC3)c3ccc(S(=O)(=O)N(C)Cc4ccccc4)cc3)sc2n1 (configuration not stated)
Activity [3]: 263 nM
half-life [1]: 26.2 min
Activity [4]: inactive
logPm [2]: -5.4

O=C(Nc1nc2cccnc2s1)c1ccccc1
Activity [3]: 489 nM
Activity [5]: 411%

COc1ccc2nc(NC(=O)C(CC3CCCC3)c3ccc(S(=O)(=O)Nc4cccnc4)cc3)sc2n1 (configuration not stated)
Activity [3]: 323 nM
Activity [5]: 219%

CCC(=O)[N-]S(=O)(=O)c1ccc(C(CC2CCCC2)C(=O)Nc2nc3ccc(OC)nc3s2)cc1.[Na+] (configuration not stated)
solubility [12]: 11 µg/mL

CCN(CC)S(=O)(=O)c1ccc(C(CC2CCCC2)C(=O)Nc2nc3ccc(OC)nc3s2)cc1 (configuration not stated)
Activity [3]: 42 nM
Activity [5]: 345%
half-life [1]: 5.8 min
logPm [2]: -5.9

COCCNS(=O)(=O)c1ccc(C(CC2CCCC2)C(=O)Nc2nc3ccc(OC)nc3s2)cc1 (configuration not stated)
Activity [3]: 61 nM
Activity [5]: 85%
half-life [1]: 15.7 min
Activity [4]: inactive
logPm [2]: -5

CCCC(=O)[N-]S(=O)(=O)c1ccc(C(CC2CCCC2)C(=O)Nc2nc3ccc(OC)nc3s2)cc1.[Na+] (configuration not stated)
solubility [12]: 26 µg/mL

COc1ccc2nc(NC(=O)C(CC3CCCC3)c3ccc(S(=O)(=O)NC4CCOCC4)cc3)sc2n1 (configuration not stated)
Activity [3]: 305 nM
half-life [1]: 13.1 min
logPm [2]: -4.5

COc1ccc2nc(NC(=O)C(CC3CCCC3)c3ccc(S(=O)(=O)NC4CCCCC4)cc3)sc2n1 (configuration not stated)
Activity [3]: 302 nM
Activity [5]: 78%
half-life [1]: 4.8 min
logPm [2]: -7

COc1ccc2nc(NC(=O)C(CC3CCCC3)c3ccc(S(=O)(=O)NCc4ccco4)cc3)sc2n1 (configuration not stated)
Activity [3]: 892 nM
Activity [5]: 14%
half-life [1]: 290 min
Activity [4]: inactive
logPm [2]: -4.9

COc1ccc2nc(NC(=O)C(CC3CCCC3)c3ccc(S(=O)(=O)NCc4ccccc4)cc3)sc2n1 (configuration not stated)
Activity [3]: 726 nM
Activity [5]: 32%

CCCCN(CCCC)S(=O)(=O)c1ccc(C(CC2CCCC2)C(=O)Nc2nc3ccc(OC)nc3s2)cc1 (configuration not stated)
Activity [3]: 181 nM

COc1ccc2nc(NC(=O)C(CC3CCCC3)c3ccc(S(=O)(=O)N(C)C)cc3)sc2n1 (configuration not stated)
Activity [3]: 295 nM
Activity [5]: 221%
half-life [1]: 17.8 min
logPm [2]: -3.3

COc1ccc2nc(NC(=O)C(CC3CCCC3)c3ccc(S(=O)(=O)NC4CC4)cc3)sc2n1 (configuration not stated)
Activity [3]: 266 nM
half-life [1]: 19.5 min
logPm [2]: -5.2

COc1ccc2nc(NC(=O)C(CC3CCCC3)c3ccc(S(=O)(=O)NCc4ccncc4)cc3)sc2n1 (configuration not stated)
Activity [3]: 207 nM
half-life [1]: < 1.5 min
solubility [6]: 10 µg/mL (≈ 18.1 µM)
logPm [2]: -4.3
